ChEMBL document CHEMBL4368937, “Design, synthesis and biological evaluation of low molecular weight CXCR4 ligands” (Bioorg Med Chem, 2019)

How the values were obtained:
[1] = Cytotoxicity against human MT4 cells in presence of ZnCl2; assay type: cell-based
Procedure, shortened: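 MT-4 viability with compound plus ZnCl2 (10 eq). CC50 is the concentration giving 50% reduction in viable cells; mean of at least three independent experiments.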

[2] = target: T1, C-X-C chemokine receptor type 4 (Homo sapiens, UniProt P61073); assay: Competitive inhibition of TAMRAAc-TZ14011 binding to CXCR4 (unknown origin) expressed in CHO cells at 1 uM in absence of ZnCl2 by NanoBRET assay relative to control; assay type: cell-based
T1 sequence (P61073 whole entry): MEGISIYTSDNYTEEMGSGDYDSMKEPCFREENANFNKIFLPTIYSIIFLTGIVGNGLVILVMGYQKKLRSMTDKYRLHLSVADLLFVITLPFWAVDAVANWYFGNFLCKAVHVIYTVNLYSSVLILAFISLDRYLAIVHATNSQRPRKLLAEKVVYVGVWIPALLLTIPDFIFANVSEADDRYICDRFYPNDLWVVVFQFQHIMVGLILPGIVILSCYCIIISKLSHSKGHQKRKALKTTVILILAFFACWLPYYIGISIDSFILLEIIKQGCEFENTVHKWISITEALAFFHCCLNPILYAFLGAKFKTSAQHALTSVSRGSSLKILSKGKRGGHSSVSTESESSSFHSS
Procedure, shortened: (§1)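 Single-point competition in CHO cells stably expressing N-terminally Nluc-tagged CXCR4 (5 x 10^4 cells, seeded 24 h earlier at 37 °C, 5% CO2, medium then replaced with OptiMEM). Cells were incubated with 10 nM TAMRA-Ac-TZ14011 plus 1 µM compound, without or with 10 µM ZnCl2 (10 eq), for 1 h at 25 °C. Furimazine was added and BRET read as acceptor (>610 nm) over donor (460 nm). Inhibition is relative to no compound and to excess Ac-TZ14011; mean ± SEM, n = 3.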

[3] = target: T1, C-X-C chemokine receptor type 4; assay: Competitive inhibition of [125I]-CXCL12 binding to CXCR4 in human Jurkat cells at 1 uM in presence of ZnCl2 after 2 hrs by gamma counting analysis relative to control; assay type: cell-based
[4] = tested on: Human immunodeficiency virus 1; assay: Antiviral activity against X4 tropic HIV-1 NL4-3 infected in human MT4 cells assessed as protection against virus-induced cytopathic effect in absence of ZnCl2 after 5 days by MTT assay; assay type: functional, organism-based; conditions: Human immunodeficiency virus 1, NL4-3, MT4, 120 h
Procedure, shortened: (§2)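 Protection of MT-4 cells from X4 HIV-1 NL4-3 cytopathicity. Infected cells (MOI 0.001, 2.0 × 10^4 cells/well) received graded compound concentrations, without or with ZnCl2 (10 eq), for 5 days at 37 °C. Viable cells were counted by MTT. EC50 is the concentration giving 50% protection; mean of at least three independent experiments.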

[5] = tested on: Human immunodeficiency virus 1; assay: Antiviral activity against X4 tropic HIV-1 NL4-3 infected in human MT4 cells assessed as protection against virus-induced cytopathic effect in presence of ZnCl2 after 5 days by MTT assay; assay type: functional, organism-based; conditions: Human immunodeficiency virus 1, NL4-3, MT4, 120 h; procedure, shortened: as §2
[6] = target: T1, C-X-C chemokine receptor type 4; assay: Competitive inhibition of TAMRAAc-TZ14011 binding to CXCR4 (unknown origin) expressed in CHO cells in presence of ZnCl2 by NanoBRET assay relative to control; assay type: cell-based
Procedure, shortened: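 Cells were incubated with 10 nM TAMRA-Ac-TZ14011 and compound plus ZnCl2 (10 eq). Furimazine was added and BRET ratio taken as >610 nm over 460 nm emission. Inhibition is scaled between no compound and excess Ac-TZ14011.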

[7] = target: T1, C-X-C chemokine receptor type 4; assay: Competitive inhibition of TAMRAAc-TZ14011 binding to CXCR4 (unknown origin) expressed in CHO cells at 1 uM in presence of ZnCl2 by NanoBRET assay relative to control; assay type: cell-based; procedure, shortened: as §1
[8] = target: T1, C-X-C chemokine receptor type 4; assay: Competitive inhibition of [125I]-CXCL12 binding to CXCR4 in human Jurkat cells at 1 uM in absence of ZnCl2 after 2 hrs by gamma counting analysis relative to control; assay type: cell-based
[9] = Cytotoxicity against human MT4 cells in absence of ZnCl2; assay type: cell-based
[10] = tested on: Human immunodeficiency virus 1; assay: Antiviral activity against R5 tropic HIV-1 NL(AD8) infected in human MT4 cells assessed as protection against virus-induced cytopathic effect at 10 uM in absence of ZnCl2 after 5 days by MTT assay; assay type: functional; conditions: Human immunodeficiency virus 1, NL(AD8), MT4, 120 h
[11] = tested on: Human immunodeficiency virus 1; assay: Antiviral activity against R5 tropic HIV-1 NL(AD8) infected in human MT4 cells assessed as protection against virus-induced cytopathic effect at 10 uM in presence of ZnCl2 after 5 days by MTT assay; assay type: functional; conditions: Human immunodeficiency virus 1, NL(AD8), MT4, 120 h

Compound	CC50 [1] [nM]	inhibition [2] [%]	inhibition [3] [%]	EC50 [4] [nM]	EC50 [5] [nM]	IC50 [6] [nM]	inhibition [7] [%]	inhibition [8] [%]	CC50 [9] [nM]	inhibition at 10 µM [10] [%]	inhibition at 10 µM [11] [%]
c1ccc(CN(Cc2ccc(CN3CCCNCCNCCCNCC3)cc2)Cc2ccccn2)nc1	> 10000	101	82.5	6.5	2.7	32	83.7	110	> 10000		
c1ccc(CN(Cc2ccccn2)Cc2ccccc2-c2cccc(CN3CCCNCCNCCCNCC3)c2)nc1		56	100	40	13	7.9	102	41.9	> 10000	< 30	< 30
c1ccc(CN(Cc2ccc3c(CN4CCCNCCNCCCNCC4)cccc3c2)Cc2ccccn2)nc1	> 10000	81.5	77.3	220	28	1.6	107	81.7	> 10000	< 30	< 30
c1ccc(CN(Cc2ccnc(-c3cccc(CN4CCCNCCNCCCNCC4)c3)c2)Cc2ccccn2)nc1		47.6	84.7	170	28	3.5	93.4	63	> 10000	< 30	< 30
c1ccc(CN(Cc2ccc3cc(CN4CCCNCCNCCCNCC4)ccc3c2)Cc2ccccn2)nc1	> 10000	80.7	99.6	470	240	10	89.9	98.2	> 10000	< 30	< 30
c1ccc(CN(Cc2cccc(-c3ccccc3CN3CCCNCCNCCCNCC3)c2)Cc2ccccn2)nc1		44.4	116	4200	1100		83.1	46.1	> 10000	< 30	< 30
c1ccc(CN(Cc2ccc(-c3ccccc3CN3CCCNCCNCCCNCC3)cc2)Cc2ccccn2)nc1		52.6	91.6	40	21	5.7	83.1	54.9	> 10000	< 30	58
c1ccc(CN(Cc2ccc3c(c2)-c2cc(CN4CCCNCCNCCCNCC4)ccc2OCCCCO3)Cc2ccccn2)nc1		54.5	78.4	670	280		78.9	57.3	> 10000	< 30	< 30
c1ccc(CN(Cc2ccc(-c3ncccc3CN3CCCNCCNCCCNCC3)cc2)Cc2ccccn2)nc1		31.9	88.5	110	61	4.5	93.9	41.4	> 10000	< 30	< 30
c1ccc(CN(Cc2ccc(-c3ccc(CN4CCCNCCNCCCNCC4)cn3)nc2)Cc2ccccn2)nc1		75.3	98.7	680	900		94.4	68.6	> 10000	< 30	< 30
c1ccc(CN(Cc2ccc3ccc(CN4CCCNCCNCCCNCC4)cc3c2)Cc2ccccn2)nc1		82.1	87.5	790	1100		84.8	83.5	> 10000	< 30	< 30
c1ccc(CN(Cc2ccc(-c3cccc(CN4CCCNCCNCCCNCC4)c3)cc2)Cc2ccccn2)nc1		89.7	101	800	1100		78.2	10.9	> 10000	< 30	< 30
